Measurements pooled from the literature.
Lines come from different studies, so protocols differ.
Cell line: HepG2
Read-out: cell growth or viability

With N=C(N)c1ccc(OCCCCCOc2ccc(C(=N)N)cc2)cc1 the CC50 was > 20 µM (MTS; 24 h).
For COC1=CC(c2ccco2)=NC1=Cc1ccc(CCCCCCCCCC(C)O)[nH]1 (stereo not drawn), the IC50 was > 100 µM.
COc1ccc(CCN2CCC(Nc3nc4ccccc4n3Cc3ccc(F)cc3)CC2)cc1 has a viability of 68% (resazurin; 10 µM, 24 h).
For C/C=C(/C)C(=O)O[C@@H]1[C@H](OC(C)=O)c2c(ccc3ccc(=O)oc23)OC1(C)C, the IC50 was 50.9 µM (WST-1).
For COc1ccc2c(c1)c1c(n2CO)CN2CCc3cc(OC)c(OCC(F)(F)F)cc3C2C1 (stereo not drawn), the viability was 102% (5 µM, 24 h).
With CC(=O)O[C@@H]1c2c(ccc3ccc(=O)oc23)OC(C)(C)[C@@H]1OC(=O)C1(C)OC1C (stereo partly drawn) the IC50 was 20.7 µM (WST-1).
With CC(C)(C)CC(C)(C)Nc1c(-c2cccnc2)nc2ncccn12 the viability was 92.5% (MTT; 25 µM, 48 h).
COc1cc2[nH]c(C)c(-c3ccc(Oc4ccc(F)c(OC(F)(F)F)c4)cc3)c(=O)c2cc1Cl gave an IC50 of > 10 µM (resazurin).
CCCCCCn1c(-c2cccc(Cl)c2)n[nH]c1=S has a viability of 92% (resazurin; 50 µM, 24 h).
With COc1ccc2c(c1)c1c(n2CO)CN2CCc3cc(OC)c(OCc4ccc(F)cc4)cc3C2C1 (stereo not drawn) the viability was 104% (20 µM, 24 h).
With COC(=O)[C@]1(O)C[C@@H](O)[C@@H](O)[C@H](OC(=O)/C=C/c2ccc(O)c(O)c2)C1 the IC50 was 30.9 µM (WST-1).
With CNc1cccc2cc(C(=O)NCc3ccc(C(=O)O)cc3)c(=O)[nH]c12 the cell death was 18% (CCK-8; 50 µM, 48 h).
With COc1cc2[nH]c(C)c(-c3ccc(Oc4ccc(F)cc4)cc3)c(=O)c2cc1Cl the IC50 was > 10 µM (resazurin).
COc1cc2c(cc1OCc1ccccc1F)C1Cc3c(n(CO)c4ccccc34)CN1CC2 (stereo not drawn) has a viability of 109% (10 µM, 24 h).
For CC(C)(C)CC(C)(C)Nc1c(-c2ccccc2)nc2ncccn12, the viability was 67.4% (MTT; 25 µM, 48 h).
The IC50 of CCc1ccc(C2=NC(=Cc3ccc(CCCCCCCCCC(C)O)[nH]3)C(OC)=C2)[nH]1 (stereo not drawn) is reported as 1.76 µM.
CC(C)(C)CC(C)(C)Nc1c(-c2cccc(C#N)c2)nc2ncccn12 has a viability of 74.5% (MTT; 25 µM, 48 h).
CC1=C(C)C(c2ccc[nH]2)=NC1=Cc1ccc(CCCCCCCCCC(C)O)[nH]1 (stereo not drawn) gave an IC50 of 9.38 µM.
COc1cc2[nH]c(C)c(-c3ccc(Oc4ccc(OC(F)(F)F)c(F)c4)cc3)c(=O)c2cc1Cl has an IC50 of > 10 µM (resazurin).
With COC1=CC(c2ccc[nH]2)=NC1=Cc1ccc(CCCCCCCCCCO)[nH]1 the IC50 was 11.4 µM.
With Cc1[nH]c2ccc(Cl)cc2c(=O)c1-c1ccc(Oc2ccc(OC(F)(F)F)cc2)nc1 the IC50 was > 10 µM (resazurin).
CNc1cccc2cc(C(=O)NCCc3cccc(C(=O)O)c3)c(=O)[nH]c12 gave a cell death of 15% (CCK-8; 50 µM, 48 h).
Cc1[nH]c2ccc(F)cc2c(=O)c1-c1ccc(Oc2ccc(OC(F)(F)F)cc2)nc1 has an IC50 of > 10 µM (resazurin).
COc1ccc2c(c1)c1c(n2CO)CN2CCc3cc(OCc4ccccc4)c(OC)cc3C2C1 (stereo not drawn) has a viability of 88.9% (20 µM, 24 h).
